The record followed here is ChEMBL document CHEMBL3425475, “Identification of indole inhibitors of human hematopoietic prostaglandin D2 synthase (hH-PGDS)” (Bioorg Med Chem Lett, 2015).

Data set [1] has as its target T1, Hematopoietic prostaglandin D synthase (Homo sapiens, UniProt O60760). The experiment in a line: Binding affinity to human HPGDS expressed in Escherichia coli using 1-phenylpyrazole-4-carboxylic acid/6-(3-fluorophenyl)pyridine-3-carboxamide as reporter probe by ligand-observed 1D NMR T1rho binding assay. In short, it runs like this:
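Ligand-observed NMR displacement of reporter molecules from recombinant E. coli-expressed wild-type hH-PGDS. Active-site binding of the reporters was confirmed by competition with a known inhibitor. Kd was calculated from the extent of reporter displacement at two compound concentrations, using the experimentally determined reporter and compound concentrations in an exact mathematical expression. Values are means of at least two independent experiments.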

The target in data set [2] is T1, Hematopoietic prostaglandin D synthase. The experiment in a line: Inhibition human HPGDS expressed in Escherichia coli assessed as reduction in GST enzymatic activity using MCBL and glutathione incubated for 30 mins by fluorescence based assay. In short, it runs like this: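 Compound was preincubated 30 min with enzyme at 1.5 µg/ml in 50 mM Tris, 2 mM MgCl2, 0.1% CHAPS. MCBL (0.4 mM, added solution) and glutathione were then added, and fluorescence (ex 360/em 460) was read at once and again after 30 min. Readings were normalised to DMSO wells (0%) and a control inhibitor (100%). Values are means of at least two independent experiments.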

Data set [3] has the same target. As to the kind of experiment: Binding affinity to human HPGDS expressed in Escherichia coli by isothermal titration calorimetry. The method, boiled down:
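Recombinant wild-type hH-PGDS, expressed in E. coli and purified by cation exchange and gel filtration. Ligand, typically 500 µM at experimentally determined concentration, titrated in 2 µL aliquots into 30–40 µM protein. Reverse titrations (protein into ligand) used where ligand solubility was low. Values are means of at least two independent experiments.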
(In general: Isothermal titration calorimetry measures the heat released or taken up as one component is titrated into another.)

Data set [4] shares this target. The experiment in a line: Inhibition HPGDS in human MEG01 cells assessed as reduction in PGD2 production incubated for 30 mins followed by stimulation with 5 uM ionomycin for 30 mins by enzyme immunoassay method. In kind it is cell-based, MEG-01. The method, boiled down: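 MEG-01 cells were differentiated with 0.1 µM PMA for 16 h, then plated. Inhibitor was added in concentration response, 10 µM–0.15 nM, for 30 min at 37 °C, followed by 5 µM ionomycin for 30 min at 37 °C. Secreted PGD2 in the medium was quantified by PGD2-MOX EIA.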

Data set [5] shares this target. The experiment in a line: Inhibition fluorescein-conjugated ligand binding to human HPGDS expressed in Escherichia coli by fluorescence polarization assay. In short, it runs like this: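 Recombinant E. coli-expressed hH-PGDS. Displacement of a fluorescein-conjugated potent hH-PGDS inhibitor by compound was followed in dose-response by fluorescence polarization, excitation 470 nm and emission 530 nm. The assay was adapted from a commercial kit.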
A general note: In fluorescence polarisation assays a small probe gives low polarisation when free and higher when bound to something large.

Data set [6] is described as follows: Solubility of the compound. The data set is classed as physicochemical.

For orientation: Kd means a measure of binding affinity in units of concentration. The term IC50 denotes the concentration that inhibits the measured activity by half. What is called EC50 is the concentration at which the effect is half-maximal. Usually solubility stands for the concentration that dissolves in the medium under given conditions. Lower therefore signals a poorly soluble substance.

SMILES strings stand for the structures. Values after ≈ are worked out from the molar mass of the structure shown.

T1 sequence (O60760 whole entry): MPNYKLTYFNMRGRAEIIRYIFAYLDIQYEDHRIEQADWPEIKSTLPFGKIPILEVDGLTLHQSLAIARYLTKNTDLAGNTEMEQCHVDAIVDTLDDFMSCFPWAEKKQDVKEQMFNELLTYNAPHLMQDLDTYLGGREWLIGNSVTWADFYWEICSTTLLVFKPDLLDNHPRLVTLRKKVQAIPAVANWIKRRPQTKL

In the case of `O=C1CC[C@@H](C(=O)Nc2cncc(-c3cccc4[nH]ccc34)c2)N1`, in data set [1], binding was put at a Kd of 300 nM. Also, the IC50 in data set [2] was found to be 35 nM.
On to `CC(C)(O)c1nc(-c2ccc(CNC(=O)c3cnc(-c4ccccn4)nc3)cc2)no1`, for which the Kd in data set [1] turned out to be 23 nM; in data set [3], 35 nM. In addition, the concentration for a half-maximal effect (EC50) in data set [4] was 74 nM. Further, in data set [2], the half-maximal inhibitory concentration (IC50) was 70 nM.
With `CN(C)CCC(=O)Nc1cncc(-c2cccc3[nH]ccc23)c1`, the IC50 is 460 nM in data set [5] and 300 nM in data set [2]. For the same compound, the results for the Kd in data set [1] and in data set [3] were 340 nM and 210 nM, respectively. Besides, the EC50 in data set [4] turned out to be 350 nM. Also, in data set [6], the solubility amounted to 95 µM (≈ 29.3 µg/mL).
`O=C(NC1CCN(CC(F)(F)F)CC1)c1ccc(N2CCCC2)nc1` registered a Kd in data set [1] of 200 nM. For the same compound, the IC50 in data set [2] stood at 230 nM.
Compound `O=C(O)c1cnn(-c2ccccc2)c1` returned a Kd in data set [3] of 140000 nM.
On to `O=C(CCc1cccnc1)Nc1cncc(-c2cccc3[nH]ccc23)c1`, for which the Kd in data set [1] came to 50 nM. Besides, the half-maximal inhibitory concentration (IC50) in data set [2] was determined as 26 nM.
For the compound `COCCCNC(=O)c1nc(-c2cccc3[nH]ccc23)no1`, the IC50 in data set [5] was 2900 nM; in data set [2] it was 170 nM. In data set [1], the Kd was found to be 650 nM. For the same compound, in data set [6], the solubility turned out to be 77 µM (≈ 23.1 µg/mL).
`CN(C)c1ccc(C(=O)NC2CCN(CC(F)(F)F)CC2)cn1` had a dissociation constant Kd in data set [1] of 14000 nM.
`Cn1cncc1CC(=O)Nc1cncc(-c2cccc3[nH]ccc23)c1` yielded an equilibrium dissociation constant (Kd) in data set [1] of less than 20000 nM. Moreover, the IC50 in data set [2] came to 1200 nM.
In data set [1], `O=C(NC1CCN(CC(F)(F)F)CC1)c1ccc(-c2cc[nH]c(=O)c2)nc1` showed a Kd of 200 nM. The IC50 in data set [2] was 70 nM.
For the compound `O=C(NC1CCN(CC(F)(F)F)CC1)c1ccc(-c2ccc(=O)[nH]c2)nc1`, the Kd in data set [1] was determined as 10000 nM.
In the case of `CN(C)CCCC(=O)Nc1cncc(-c2cccc3[nH]ccc23)c1`, the results for the IC50 in data set [5] and in data set [2] were 820 nM and 180 nM, respectively. Also, binding in data set [1] was characterised by a dissociation constant (Kd) of 570 nM. Also, the solubility in data set [6] was determined as 84 µM (≈ 27.1 µg/mL).
Regarding `COc1cccc(-c2ccc(C(=O)NC3CCN(CC(F)(F)F)CC3)cn2)c1`, the IC50 in data set [5] is 210 nM; in data set [2], 60 nM. In addition, the dissociation constant (Kd) was determined as 44 nM in data set [1] and 12 nM in data set [3]. Moreover, the concentration for a half-maximal effect (EC50) in data set [4] turned out to be 130 nM. In addition, the solubility in data set [6] turned out to be 4.2 µM (≈ 1.65 µg/mL).
In turn, `O=C(NC1CCN(CC(F)(F)F)CC1)c1ccc(N2CCOCC2)nc1` displayed a Kd in data set [1] of 400 nM. Besides, in data set [2], the half-inhibitory concentration (IC50) came out at 320 nM.
In the same order, the values of `O=C(CCN1CCCCC1)Nc1cncc(-c2cccc3[nH]ccc23)c1` are 1000 nM and 130 nM.
Taken in the same sequence, the figures for `O=C(NC1CCN(CC(F)(F)F)CC1)c1ccc(Oc2ccccc2)nc1` were 60 nM and 31 nM.
Taken in the same sequence, the figures for `O=C(NC1CCN(CC(F)(F)F)CC1)c1ccc(-c2cccc(=O)[nH]2)nc1` were 400 nM and 71 nM.
In data set [1], `O=C1CN(c2ccc(C(=O)NC3CCN(CC(F)(F)F)CC3)cn2)CCN1` showed a Kd of 1000 nM. In addition, in data set [2], the concentration for half-maximal inhibition (IC50) came out at 590 nM.
As to `c1ccc(-c2ncc(-c3cc[nH]n3)s2)cc1`, the Kd was 51 nM in data set [1] and 300 nM in data set [3]. Further, in data set [4], the EC50 came to 110 nM. In addition, the solubility in data set [6] came out at 1.4 µM (≈ 0.318 µg/mL). The half-maximal inhibitory concentration (IC50) in data set [2] came out at 23 nM.
In data set [1], `O=C(NC1CCN(CC(F)(F)F)CC1)c1ccc(N2CCCCC2)nc1` showed a Kd of less than 100 nM. The IC50 in data set [2] turned out to be 48 nM.
Take `O=C(NC1CCN(CC(F)(F)F)CC1)c1ccc(N2CCNCC2)nc1`: binding in data set [1] was put at a Kd of 13000 nM.
For `NC(=O)c1ccc(-c2cccc(F)c2)nc1`, in data set [3], binding was put at a Kd of 800 nM.
In data set [1], `CCC(=O)Nc1cncc(-c2cccc3[nH]ccc23)c1` yielded a Kd of 60 nM. Further, the IC50 in data set [2] came out at 32 nM.
Regarding `O=C(NC1CCN(CC(F)(F)F)CC1)c1ccc(-c2cccc(F)c2)nc1`, the Kd was determined as 9.5 nM in data set [1] and 20 nM in data set [3]. Moreover, in data set [4], the half-maximal effective concentration (EC50) turned out to be 35 nM. In data set [6], this compound showed a solubility of 2.6 µM (≈ 0.992 µg/mL). The IC50 in data set [2] was found to be 200 nM.
The compound `COc1cc(-c2ccc(C(=O)NC3CCN(CC(F)(F)F)CC3)cn2)ccn1` registered a Kd in data set [1] of 2000 nM.
`O=C(Cn1cnnn1)Nc1cncc(-c2cccc3[nH]ccc23)c1` displayed a Kd in data set [1] of 200 nM. Besides, in data set [2], the concentration for half-maximal inhibition (IC50) came to 43 nM.
